GASC1 inh: inhibitors of GASC-1 (KDM4C) histone demethylase, primary screen, biochemical, single concentration HTS | inhibition, % at 12.5 µM | AID 720574, 2013 | Lysine-specific demethylase 4C (Homo sapiens), Q9H3R0 | GST-KDM4C 2-372, H3K9me3 peptide, LANCE TR-FRET | actives 0.15% (n = 96,000);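 active = mean replicate inhibition above about 25%, with at least 55% of replicates also reaching it, limit read from the data, passing the limit was not always enough; inconclusive = only one of those two conditions met; inactive = neither condition met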
Target sequence (Q9H3R0 2-372 limits assumed): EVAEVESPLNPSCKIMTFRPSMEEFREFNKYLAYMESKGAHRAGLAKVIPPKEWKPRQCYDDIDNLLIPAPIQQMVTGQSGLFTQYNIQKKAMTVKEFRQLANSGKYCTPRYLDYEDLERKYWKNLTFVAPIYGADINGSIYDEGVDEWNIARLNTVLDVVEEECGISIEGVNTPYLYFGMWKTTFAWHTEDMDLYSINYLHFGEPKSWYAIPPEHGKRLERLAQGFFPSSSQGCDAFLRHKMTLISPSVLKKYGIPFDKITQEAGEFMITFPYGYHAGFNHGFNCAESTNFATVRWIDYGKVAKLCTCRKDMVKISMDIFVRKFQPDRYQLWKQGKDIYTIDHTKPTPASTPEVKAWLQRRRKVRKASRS
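Test system: N-terminal GST-fused human GASC-1 (KDM4C) fragment, residues 2-372; quantity: GASC-1 enzyme at 10 nM final in reaction; dosing: single dose; schedule: 30 min demethylation and 1 h detection at room temperature; signal: LANCE TR-FRET, excitation 340 nm, emissions 618 and 671 nm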
T cruzi growth-1: T. cruzi intracellular proliferation inhibitors, primary screen, cell-based, beta-gal Tulahuen parasites, NIH3T3 host, luminescence; actives 5.9% (n = 77,000); inhibition, % at 8.34 µM; T. cruzi beta-gal in NIH3T3, GalScreen luminescence, 90 h; AID 624255, 2012;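 active = mean inhibition above about 93%, with at least 55% of replicates each passing it, limit read from the data, passing the limit was not always enough; inconclusive = only one of those two conditions holds; inactive = neither condition holds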
IDH1 mut inh: inhibitors of IDH1 R132H reductase, primary screen, biochemical, plate reader, single point. Isocitrate dehydrogenase [NADP] cytoplasmic (Homo sapiens), O75874. diaphorase/resazurin fluorescence, 60 min. inhibition, % at 10 µM. actives 0.18% (n = 70,000). AID 624101, 2012; in the data active = inhibition above about 34%; inconclusive = no clear call, values can overlap the other calls; inactive = below about 11%;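 also: 0% = DMSO and 100% = no enzyme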
Pf Dd2 inh: P. falciparum Dd2 growth inhibitors, primary screen, SYBR Green fluorescence, single dose replicates. 72 h; active compounds read low. activity change, % at 10 µM. actives 2.3% (n = 94,000); in the data active = activity change below about -80%; inconclusive = no clear call, values can overlap the other calls
T cruzi growth-2: T. cruzi intracellular proliferation inhibitors, confirmation, cell-based, NIH3T3 host, beta-gal parasite, luminescence, cherry-pick. actives 72% (n = 5,600). T. cruzi beta-gal in NIH3T3, GalScreen luminescence, 90 h. inhibition, % at 8.35 µM. AID 651739, 2012. shares compounds with T cruzi growth-1;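 active = mean replicate inhibition above about 95% and at least 55% of replicates individually reaching it, limit read from the data; inconclusive = only one of the two criteria is met; inactive = neither criterion is met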
T cruzi growth-3: inhibitors of intracellular T. cruzi replication, confirmation, NIH3T3 host cells, beta-gal parasites, cherry-pick, set 2. shares compounds with T cruzi growth-1. T. cruzi beta-gal in NIH3T3, GalScreen luminescence, 90 h. inhibition, % at 2.09 µM. actives 21% (n = 5,600). AID 651740, 2012;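 active = mean inhibition above about 95%, with at least 55% of replicates also reaching it, limit read from the data; inconclusive = meets just one of the two conditions; inactive = meets neither condition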;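 also: plate controls were neutral control median for no effect and positive control median for full effect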
3T3 cytotox: cytotoxicity in mouse NIH/3T3 fibroblasts, confirmation, cytotoxicity control for T. cruzi proliferation inhibitor project, cell-based, cherry-pick, single point; shares compounds with T cruzi growth-1; NIH/3T3 viability, CellTiter-Glo ATP luminescence, 90 h; cytotoxicity (signal decrease), % at 8.35 µM; actives 14% (n = 5,600); AID 651742, 2012;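 active = mean signal decrease across replicates above about 35% based on untreated-well scatter, with enough replicates individually passing, limit read from the data; inconclusive = no rule stated though some were filed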;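 also: 0% = median of neutral control wells and 100% = median of positive control wells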
3T3 cytotox 2: NIH/3T3 fibroblast cytotoxicity, confirmation, cytotoxicity control, cell-based, cherry-pick, single point, set 2. shares compounds with T cruzi growth-1. NIH/3T3 viability, CellTiter-Glo ATP luminescence, 90 h. inhibition, % at 24.9 µM. actives 56% (n = 5,600). AID 651744, 2012;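 active = mean loss of cell viability signal at or above a set limit, and enough replicates individually reaching it; inconclusive = meets only the mean limit or only the replicate share; inactive = meets neither condition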;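 also: 0% = median of neutral control wells and 100% = median of positive control wells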
* = called active by the depositor; ? = inconclusive; · = not tested or not shown; + = active, no number; ! = not confirmed by another sample. This is a sample that favours compounds with a hit; in the whole collection about 5.8% have one here.

SMILES | GASC1 inh | T cruzi growth-1 | IDH1 mut inh | Pf Dd2 inh | T cruzi growth-2 | T cruzi growth-3 | 3T3 cytotox | 3T3 cytotox 2
C[C@H](CO)N1C[C@H](C)[C@H](CN(C)Cc2cccnc2)Oc2cc(-c3ccccc3F)ccc2S1(=O)=O | 0 | 87 | 8 | -2 | · | · | · | ·
CNC[C@H]1OCCCC[C@H](C)Oc2ccc(NC(=O)CCCN(C)C)cc2C(=O)N([C@H](C)CO)C[C@@H]1C | 2 | 100*! | 5 | 36 | 70 | -20 | -21 | -13
CCC(=O)N1CC[C@@H]2[C@H]1c1cc(-c3ccccc3F)ccc1N(C)[C@@H]2CO | 1 | 100* | · | 30 | 104* | 16 | -10 | 9
C[C@@H]1CN([C@H](C)CO)C(=O)c2cc(NC(=O)c3ccncc3)ccc2O[C@@H](C)CCCCO[C@@H]1CN(C)Cc1ccc(C(F)(F)F)cc1 | 1 | 109* | -1 | -4 | 109* | 52 | 8 | 26*
COc1ccc(NC(=O)Nc2ccc3c(c2)C(=O)N([C@H](C)CO)C[C@H](C)[C@H](CN(C)Cc2ccc4c(c2)OCO4)OCCCC[C@H](C)O3)cc1 | 0 | ? | 7 | -68 | 98* | 99* | 9 | 103*
C[C@H](CO)N1C[C@H](C)[C@@H](CN(C)C(=O)Nc2ccc3c(c2)OCO3)Oc2cc(C#Cc3ccccc3)ccc2S1(=O)=O | -2 | 131* | 1 | -71 | 104* | 71 | 4 | 13
CCS(=O)(=O)N1CC2(C1)CN(S(=O)(=O)c1ccccc1)[C@@H](CO)c1c2c2ccc(OC)cc2n1C | -1 | · | · | -57 | · | · | · | ·
CC(C)(O)C#Cc1ccc([C@H]2[C@H]3CN(Cc4ccccc4F)CCCCN3[C@H]2CO)cc1 | 2 | 44 | · | -22 | · | · | · | ·
COc1ccc(-c2cnc3c(c2)C(=O)N([C@H](C)CO)C[C@@H](C)[C@@H](CN(C)Cc2cccnc2)O3)cc1 | 0 | 21 | 0 | 9 | · | · | · | ·
O=C(C[C@@H]1CC[C@@H]2[C@H](COC[C@@H](O)CN2S(=O)(=O)c2cccc(Cl)c2)O1)Nc1ccc(-c2ccccc2)cc1 | -1 | 108* | · | -10 | 98* | ? | 34 | 70*
COCC(=O)N1[C@@H](CO)[C@H](c2ccccc2)C12CN(C(=O)c1ccc(F)cc1)C2 | 0 | · | · | 26 | · | · | · | ·
COc1ccc(CN(C)C[C@H]2OCCCC[C@@H](C)Oc3ccc(NC(=O)Nc4ccc(OC)cc4)cc3C(=O)N([C@H](C)CO)C[C@H]2C)cc1 | 0 | 109* | · | -65 | 105* | 105* | 2 | 104*
O=C(Nc1ccccc1F)N1CCCCN2[C@@H](CO)[C@H](c3ccc(C#Cc4cccnc4)cc3)[C@@H]2C1 | 0 | 122* | · | -77 | 106* | 39 | 24 | 38*
OC[C@@H]1[C@H](c2ccc(-c3ccccc3F)cc2)[C@H]2CN(Cc3cncnc3)CCCCN12 | 1 | 110* | · | -18 | 100* | 89 | 22 | 38*
CC(=O)N(C)C[C@@H]1Oc2cc(C3=CCCC3)ccc2S(=O)(=O)N([C@H](C)CO)C[C@@H]1C | 0 | -11 | · | · | · | · | · | ·
C[C@@H]1CCCCO[C@H](CN(C)Cc2ccc3c(c2)OCO3)[C@@H](C)CN([C@@H](C)CO)C(=O)c2cc(NC(=O)c3ccncc3)ccc2O1 | 12 | 56 | 1 | -39 | · | · | · | ·
CC(C)CC#Cc1ccc2c(c1)O[C@@H](CN(C)Cc1cccnc1)[C@@H](C)CN([C@@H](C)CO)S2(=O)=O | -1 | 108* | 10 | · | 108* | 90 | 30 | 107*
C[C@H](CO)N1C[C@H](C)[C@@H](CN(C)Cc2ccncc2)OCCCC[C@H](C)Oc2ccc(NC(=O)Nc3ccc(C(F)(F)F)cc3)cc2C1=O | -1 | 101* | -1 | -25 | 103* | 82 | -29 | 42*
COc1ccc(S(=O)(=O)Nc2ccc3c(c2)C(=O)N([C@H](C)CO)C[C@@H](C)[C@@H](CN(C)Cc2ccc(Cl)c(Cl)c2)O3)cc1 | -1 | 72 | 1 | 16 | · | · | · | ·
CCCC(=O)Nc1ccc2c(c1)OC[C@H](C)N(CCc1ccccc1)C[C@@H](C)[C@H](OC)CN(C)C2=O | 0 | 70 | 0 | · | · | · | · | ·
CC(C)CC#Cc1cnc2c(c1)C(=O)N([C@@H](C)CO)C[C@@H](C)[C@@H](CN(C)S(=O)(=O)c1ccccc1)O2 | -2 | 60 | 0 | -27 | · | · | · | ·
C[C@@H]1CN([C@H](C)CO)S(=O)(=O)c2ccc(C#CC(C)(C)O)cc2O[C@H]1CN(C)Cc1ccncc1 | -1 | ? | 16 | -13 | 87 | 84 | 44* | 71*
COc1ccccc1-c1ccc([C@@H]2[C@@H](C#N)N(C(=O)CN(C)C)[C@H]2CO)cc1 | 1 | 58 | · | 1 | · | · | · | ·
C/C=C/c1ccc2c(c1)O[C@H](CN(C)C(=O)Nc1ccc(C(F)(F)F)cc1)[C@@H](C)CN([C@@H](C)CO)S2(=O)=O | -1 | 101* | -1 | -10 | 88 | 81 | 73* | 98*
CN(C)C(=O)c1ccc(-c2ccc3c(c2)[C@@H]2[C@@H](CCN2C(=O)c2ccccc2F)[C@H](CO)N3)cc1 | -2 | 43 | · | -4 | · | · | · | ·
SMILES | GASC1 inh | T cruzi growth-1 | IDH1 mut inh | Pf Dd2 inh | T cruzi growth-2 | T cruzi growth-3 | 3T3 cytotox | 3T3 cytotox 2
C[C@@H]1CCCCO[C@H](CN(C)C(=O)Nc2ccccc2)[C@@H](C)CN([C@H](C)CO)C(=O)c2cc(NS(=O)(=O)c3ccc(Cl)cc3)ccc2O1 | 0 | 63 | 0 | -52 | · | · | · | ·
COc1ccc(C#Cc2ccc3c(c2)[C@@H]2[C@@H](CCN2C(=O)C2CC2)[C@@H](CO)N3)cc1 | -2 | 109* | · | -48 | 110* | 34 | 20 | 46*
COc1ccc(C#Cc2ccc([C@H]3[C@@H](CO)N4CCCCN(S(=O)(=O)c5ccccc5)C[C@H]34)cc2)cc1 | -1 | 101* | · | -73 | 98* | 76 | 25 | 104*
CCCNC(=O)Nc1ccc2c(c1)C(=O)N(C)C[C@@H](OC)[C@@H](C)CN(C(=O)C1CCCCC1)[C@@H](C)CO2 | 0 | 6 | 0 | 33 | · | · | · | ·
C[C@H]1CN([C@@H](C)CO)C(=O)c2cccc(NC(=O)c3cnccn3)c2O[C@@H]1CN(C)Cc1ccc(C(=O)Nc2ccccc2N)cc1 | 0 | 102* | · | -94* | 111* | 63 | 31 | ?
CN(C)C(=O)c1cccc(-c2ccc3c(c2)[C@@H]2[C@@H](CCN2C(=O)c2cnccn2)[C@H](CO)N3)c1 | 0 | 105* | · | -10 | 97* | 62 | -22 | -14
COc1ccc(CN(C)C[C@H]2OCCCC[C@@H](C)Oc3ccc(NC(=O)Nc4ccc(F)cc4)cc3C(=O)N([C@H](C)CO)C[C@H]2C)cc1 | -2 | 86 | · | -58 | · | · | · | ·

Source: PubChem BioAssay (Broad Institute)
